Experimental data reported in ChEMBL document CHEMBL4138242, “Synthesis and antibacterial evaluation of novel cationic chalcone derivatives possessing broad spectrum antibacterial activity” (Eur J Med Chem, 2018).
Activity calls are given as the source filed them. No cut-off for these calls is given here.

Key:
[1] = system: Staphylococcus aureus; assay: Antibacterial activity against Staphylococcus aureus ATCC 29213 after 16 to 20 hrs by broth microdilution method; assay type: functional
In short: (§1)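 Broth microdilution per CLSI. Bacteria grown 4-6 h (about 10⁸ CFU/mL), then diluted to about 10⁶ CFU/mL. Medium: Mueller-Hinton broth, except Luria-Bertani broth for E. coli. Compounds in sterile water, twofold series 256-0.5 µg/mL, mixed 1:1 with inoculum, 37 °C for 16-20 h. MIC is the lowest concentration without visible growth. Duplicate wells; experiment repeated at least twice.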

[2] = system: Enterococcus faecalis; assay: Antibacterial activity against Enterococcus faecalis ATCC 29212 after 16 to 20 hrs by broth microdilution method; assay type: functional; in short: as §1
[3] = system: Escherichia coli; assay: Antibacterial activity against Escherichia coli ATCC 25922 after 16 to 20 hrs by broth microdilution method; assay type: functional; in short: as §1
[4] = system: Salmonella enterica; assay: Antibacterial activity against Salmonella enterica ATCC 13076 after 16 to 20 hrs by broth microdilution method; assay type: functional; in short: as §1
[5] = Hemolytic activity in sheep RBC after 1 hr; assay type: ADME, cell-based, Ovis aries, Erythrocyte; settings: sheep red blood cells (erythrocytes)
In short: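 Sheep red blood cells (150 µL suspension) mixed with 50 µL of compound dilutions (5120-10 µg/mL), 1 h at 37 °C, then centrifuged. Supernatant read at 540 nm. Percent hemolysis calculated relative to RBC-only control (0%) and 0.1% Triton X-100 (100%).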

[6] = system: Staphylococcus aureus; assay: Antibacterial activity against methicillin-resistant Staphylococcus aureus clinical isolate 1105183 cono7 after 16 to 20 hrs by broth microdilution method; assay type: functional
In short: (§2)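 CLSI broth microdilution in Mueller-Hinton broth. A 4-6 h culture was diluted to about 10⁶ CFU/mL and mixed 1:1 with compound dilutions prepared at 256 to 0.5 µg/mL from aqueous stocks. Plates were incubated at 37 °C for 16-20 h and read visually for MIC. Each concentration was run in duplicate, and the experiment was repeated at least twice. Vancomycin and meropenem were comparators.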

[7] = system: Staphylococcus aureus; assay: Antibacterial activity against methicillin-resistant Staphylococcus aureus clinical isolate 20130911034sau after 16 to 20 hrs by broth microdilution method; assay type: functional; in short: as §2
[8] = system: Staphylococcus aureus; assay: Antibacterial activity against methicillin-resistant Staphylococcus aureus clinical isolate 0831010 after 16 to 20 hrs by broth microdilution method; assay type: functional; in short: as §2
[9] = system: Staphylococcus aureus; assay: Antibacterial activity against methicillin-resistant Staphylococcus aureus clinical isolate 1104060 after 16 to 20 hrs by broth microdilution method; assay type: functional; in short: as §2
[10] = system: Staphylococcus aureus; assay: Antibacterial activity against methicillin-resistant Staphylococcus aureus clinical isolate 20131012632sau after 16 to 20 hrs by broth microdilution method; assay type: functional; in short: as §2
[11] = system: Staphylococcus aureus; assay: Antibacterial activity against methicillin-resistant Staphylococcus aureus clinical isolate 1207007 after 16 to 20 hrs by broth microdilution method; assay type: functional; in short: as §2
[12] = system: Staphylococcus aureus; assay: Antibacterial activity against methicillin-resistant Staphylococcus aureus clinical isolate 1-may after 16 to 20 hrs by broth microdilution method; assay type: functional; in short: as §2
[13] = system: Staphylococcus aureus; assay: Antibacterial activity against methicillin-resistant Staphylococcus aureus clinical isolate 0906202 after 16 to 20 hrs by broth microdilution method; assay type: functional; in short: as §2
[14] = system: Staphylococcus aureus; assay: Antibacterial activity against methicillin-resistant Staphylococcus aureus clinical isolate 1208143 after 16 to 20 hrs by broth microdilution method; assay type: functional; in short: as §2
[15] = system: Klebsiella pneumoniae; assay: Antibacterial activity against drug-resistant carbapenemase producing Klebsiella pneumoniae clinical isolate KP-14-8 after 16 to 20 hrs by broth microdilution method; assay type: functional; in short: as §2
[16] = system: Klebsiella pneumoniae; assay: Antibacterial activity against drug-resistant carbapenemase producing Klebsiella pneumoniae clinical isolate KP-13-45 after 16 to 20 hrs by broth microdilution method; assay type: functional; in short: as §2
[17] = system: Klebsiella pneumoniae; assay: Antibacterial activity against drug-resistant carbapenemase producing Klebsiella pneumoniae clinical isolate KP-14-3 after 16 to 20 hrs by broth microdilution method; assay type: functional; in short: as §2
[18] = system: Klebsiella pneumoniae; assay: Antibacterial activity against drug-resistant carbapenemase producing Klebsiella pneumoniae clinical isolate KP-14-1 after 16 to 20 hrs by broth microdilution method; assay type: functional; in short: as §2
[19] = system: Klebsiella pneumoniae; assay: Antibacterial activity against drug-resistant carbapenemase producing Klebsiella pneumoniae clinical isolate KP-14-4 after 16 to 20 hrs by broth microdilution method; assay type: functional; in short: as §2
[20] = system: Klebsiella pneumoniae; assay: Antibacterial activity against drug-resistant carbapenemase producing Klebsiella pneumoniae clinical isolate KP-13-54 after 16 to 20 hrs by broth microdilution method; assay type: functional; in short: as §2
[21] = system: Klebsiella pneumoniae; assay: Antibacterial activity against drug-resistant carbapenemase producing Klebsiella pneumoniae clinical isolate KP-14-2 after 16 to 20 hrs by broth microdilution method; assay type: functional; in short: as §2
[22] = system: Klebsiella pneumoniae; assay: Antibacterial activity against drug-resistant carbapenemase producing Klebsiella pneumoniae clinical isolate EC-13-23 after 16 to 20 hrs by broth microdilution method; assay type: functional; in short: as §2
[23] = system: Klebsiella pneumoniae; assay: Antibacterial activity against drug-resistant carbapenemase producing Klebsiella pneumoniae clinical isolate KP-14-5 after 16 to 20 hrs by broth microdilution method; assay type: functional; in short: as §2
[24] = system: Klebsiella pneumoniae; assay: Antibacterial activity against drug-resistant carbapenemase producing Klebsiella pneumoniae clinical isolate KP-13-55 after 16 to 20 hrs by broth microdilution method; assay type: functional; in short: as §2
[25] = system: Klebsiella pneumoniae; assay: Antibacterial activity against drug-resistant carbapenemase producing Klebsiella pneumoniae clinical isolate KP-14-45 after 16 to 20 hrs by broth microdilution method; assay type: functional; in short: as §2
[26] = system: Klebsiella pneumoniae; assay: Antibacterial activity against drug-resistant carbapenemase producing Klebsiella pneumoniae clinical isolate KP-14-18 after 16 to 20 hrs by broth microdilution method; assay type: functional; in short: as §2
[27] = system: Escherichia coli; assay: Antibacterial activity against drug-resistant NDM1 producing Escherichia coli clinical isolate EC-13-49 after 16 to 20 hrs by broth microdilution method; assay type: functional; in short: as §2
[28] = system: Escherichia coli; assay: Antibacterial activity against drug-resistant NDM1 producing Escherichia coli clinical isolate Ecl-14-58 after 16 to 20 hrs by broth microdilution method; assay type: functional; in short: as §2
[29] = system: Escherichia coli; assay: Antibacterial activity against drug-resistant NDM1 producing Escherichia coli clinical isolate KP-13-58 after 16 to 20 hrs by broth microdilution method; assay type: functional; in short: as §2
[30] = system: Escherichia coli; assay: Antibacterial activity against drug-resistant NDM1 producing Escherichia coli clinical isolate Ecl-13-62 after 16 to 20 hrs by broth microdilution method; assay type: functional; in short: as §2
[31] = system: Escherichia coli; assay: Antibacterial activity against drug-resistant NDM1 producing Escherichia coli clinical isolate EC-14-54 after 16 to 20 hrs by broth microdilution method; assay type: functional; in short: as §2
[32] = system: Escherichia coli; assay: Antibacterial activity against drug-resistant NDM1 producing Escherichia coli clinical isolate Ecl-14-59 after 16 to 20 hrs by broth microdilution method; assay type: functional; in short: as §2
[33] = system: Escherichia coli; assay: Antibacterial activity against drug-resistant NDM1 producing Escherichia coli clinical isolate EA-14-61 after 16 to 20 hrs by broth microdilution method; assay type: functional; in short: as §2
[34] = system: Escherichia coli; assay: Antibacterial activity against drug-resistant NDM1 producing Escherichia coli clinical isolate Ecl-14-56 after 16 to 20 hrs by broth microdilution method; assay type: functional; in short: as §2
[35] = system: Escherichia coli; assay: Antibacterial activity against drug-resistant NDM1 producing Escherichia coli clinical isolate 1460 after 16 to 20 hrs by broth microdilution method; assay type: functional; in short: as §2
[36] = system: Escherichia coli; assay: Antibacterial activity against drug-resistant NDM1 producing Escherichia coli clinical isolate SM-15-84 after 16 to 20 hrs by broth microdilution method; assay type: functional; in short: as §2
[37] = system: Escherichia coli; assay: Antibacterial activity against drug-resistant NDM1 producing Escherichia coli clinical isolate CF-15-61 after 16 to 20 hrs by broth microdilution method; assay type: functional; in short: as §2
[38] = system: Escherichia coli; assay: Antibacterial activity against drug-resistant NDM1 producing Escherichia coli clinical isolate CF-13-61 after 16 to 20 hrs by broth microdilution method; assay type: functional; in short: as §2
[39] = system: Staphylococcus aureus; assay: Induction of cytoplasmic membrane depolarization in Staphylococcus aureus ATCC 29213 at 10 to 20 ug/ml measured every 2 mins for 12 mins by DiSC35 dye-based fluorescence assay; assay type: functional, organism-based
In short: (§3)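 Mid-log cells (~10⁸ CFU/mL) were suspended in PBS (S. aureus) or HEPES/glucose/KCl with EDTA (E. coli). They were preloaded with DiSC3(5) for 30 min (S. aureus) or 40 min (E. coli), and baseline fluorescence was read for 8 min. Compound was added to 20 µg/mL final, and fluorescence (ex 622/em 670 nm) was read every 2 min for 12 min. Water served as control.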

[40] = system: Escherichia coli; assay: Induction of cytoplasmic membrane depolarization in Escherichia coli ATCC 25922 at 10 to 20 ug/ml measured every 2 mins for 12 mins by DiSC35 dye-based fluorescence assay; assay type: functional, organism-based; in short: as §3
[41] = system: Staphylococcus aureus; assay: Induction of inner membrane permeabilization in Staphylococcus aureus ATCC 29213 at 10 to 20 ug/ml measured every 2 mins for 12 mins by propidium iodide staining-based fluorescence assay; assay type: functional, organism-based
In short: (§4)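 Mid-log cells (~10⁸ CFU/mL) were suspended in PBS (S. aureus) or HEPES/glucose/KCl (E. coli). They were preincubated with propidium iodide for 30 min (S. aureus) or 40 min (E. coli), and baseline fluorescence was read for 8 min. Compound was added to 20 µg/mL final, and fluorescence (ex 535/em 617 nm) was read every 2 min for 12 min.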

[42] = system: Escherichia coli; assay: Induction of inner membrane permeabilization in Escherichia coli ATCC 25922 at 10 to 20 ug/ml measured every 2 mins for 12 mins by propidium iodide staining-based fluorescence assay; assay type: functional, organism-based; in short: as §4

## CCCCCCCC[N+](C)(C)CC(=O)Nc1ccc(C(=O)/C=C/c2ccc(OC)cc2)cc1.[Cl-]
[1]
  MIC: 1 µg/mL
[2]
  MIC: 2 µg/mL
[3]
  MIC: 4 µg/mL
[4]
  MIC: 4 µg/mL
[5]
  HC50 at 1 h: 124 µg/mL
[6]
  MIC: 1 µg/mL
[7]
  MIC: 1 µg/mL
[8]
  MIC: 0.5 µg/mL
[9]
  MIC: 8 µg/mL
[10]
  MIC: 4 µg/mL
[11]
  MIC: 0.5 µg/mL
[12]
  MIC: 1 µg/mL
[13]
  MIC: 1 µg/mL
[14]
  MIC: 1 µg/mL
[15]
  MIC: 8 µg/mL
[16]
  MIC: 8 µg/mL
[17]
  MIC: 8 µg/mL
[18]
  MIC: 8 µg/mL
[19]
  MIC: 4 µg/mL
[20]
  MIC: 8 µg/mL
[21]
  MIC: 2 µg/mL
[22]
  MIC: 8 µg/mL
[23]
  MIC: 8 µg/mL
[24]
  MIC: 16 µg/mL
[25]
  MIC: 16 µg/mL
[26]
  MIC: 16 µg/mL
[27]
  MIC: 4 µg/mL
[28]
  MIC: 8 µg/mL
[29]
  MIC: 1 µg/mL
[30]
  MIC: 8 µg/mL
[31]
  MIC: 4 µg/mL
[32]
  MIC: 8 µg/mL
[33]
  MIC: 8 µg/mL
[34]
  MIC: 8 µg/mL
[35]
  MIC: 8 µg/mL
[36]
  MIC: 16 µg/mL
[37]
  MIC: 8 µg/mL
[38]
  MIC: 32 µg/mL
[39]
  Activity: Active
[40]
  Activity: Active
[41]
  Activity: Active
[42]
  Activity: Active

## CCCCCCCC[N+](C)(C)CC(=O)Nc1ccc(C(=O)/C=C/c2ccco2)cc1.[Cl-]
[1]
  MIC: 1 µg/mL
[2]
  MIC: 4 µg/mL
[3]
  MIC: 4 µg/mL
[4]
  MIC: 16 µg/mL
[5]
  HC50 at 1 h: 137 µg/mL
[6]
  MIC: 4 µg/mL
[7]
  MIC: 2 µg/mL
[8]
  MIC: 2 µg/mL
[9]
  MIC: 32 µg/mL
[10]
  MIC: 8 µg/mL
[11]
  MIC: 2 µg/mL
[12]
  MIC: 4 µg/mL
[13]
  MIC: 16 µg/mL
[14]
  MIC: 2 µg/mL
[15]
  MIC: 16 µg/mL
[16]
  MIC: 32 µg/mL
[17]
  MIC: 32 µg/mL
[18]
  MIC: 32 µg/mL
[19]
  MIC: 16 µg/mL
[20]
  MIC: 16 µg/mL
[21]
  MIC: 2 µg/mL
[22]
  MIC: 8 µg/mL
[23]
  MIC: 16 µg/mL
[24]
  MIC: 32 µg/mL
[25]
  MIC: 32 µg/mL
[26]
  MIC: 32 µg/mL
[27]
  MIC: 16 µg/mL
[28]
  MIC: 16 µg/mL
[29]
  MIC: 4 µg/mL
[30]
  MIC: 8 µg/mL
[31]
  MIC: 32 µg/mL
[32]
  MIC: 16 µg/mL
[33]
  MIC: 16 µg/mL
[34]
  MIC: 16 µg/mL
[35]
  MIC: 16 µg/mL
[36]
  MIC: 32 µg/mL
[37]
  MIC: 16 µg/mL
[38]
  MIC: 64 µg/mL
